The record followed here is ChEMBL document CHEMBL3763158, “Sampangine (a Copyrine Alkaloid) Exerts Biological Activities through Cellular Redox Cycling of Its Quinone and Semiquinone Intermediates” (J Nat Prod, 2015).

Activity calls are given as the source filed them. The rule behind the calls is not given here.

The subject of data set [1] is T47D. Put plainly: Cytotoxicity against human T47D cells at 1 to 30 uM after 48 hrs by sulforhodamine B assay. It counts as functional, cell-based. A general note: The SRB assay estimates cell density from bound dye.
The nature of data set [2]: Neurotoxicity against rat CGN assessed as neuronal cell death at 30 uM after 24 hrs by Hoechst 33342/propidium iodide staining based assay. In kind it is toxicity. The method in brief:
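Primary cerebellar granule neurons from rat pups, cultured 6–10 days, then exposed 24 h. Stained with Hoechst 33342 and propidium iodide; live (PI negative, healthy nuclei) versus dead or dying (PI positive, or condensed/fragmented nuclei) cells counted.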

Data set [3] relates to T47D. Put plainly: Inhibition of hypoxia-induced HIF-1 in human T47D cells cotransfected with pHRE-luciferase plasmid at 10 to 30 uM preincubated for 30 mins followed by hypoxia induction measured after 16 hrs by luciferase reporter gene assay. In kind it is cell-based. The method in brief: (§1)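 T47D cells transfected with pHRE-luc construct, exposed to hypoxia (1% O2, 16 h) with compound. Luciferase activity read; % inhibition = [1 − (luciferase)compound/(luciferase)control] × 100 against hypoxic media control. Emetine as positive control. Parallel viability by SRB. Average ± SD, n = 3.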
(In a reporter assay the amount or activity of a reporter protein is the signal.)

In data set [4] the test system is T47D. Put plainly: Increase in oxygen consumption rate in human T47D cells at 30 uM by oxytherm Clark-type electrode assay relative to control. It counts as functional. The method in brief: (§2)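 Intact T47D cells; oxygen consumption rate measured by Oxytherm Clark electrode with or without compound, normalized to untreated control. FCCP as positive control. Mean + range of two independent experiments.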

In data set [5] the test system is MDA-MB-231. Put plainly: Cytostatic activity against human MDA-MB-231 cells at 1 to 30 uM after 48 hrs by sulforhodamine B assay in presence of ascorbate. In kind it is functional, cell-based.
Data set [6] has as its system T47D. The data set can be described thus: Cytostatic activity against human T47D cells at 1 to 30 uM after 48 hrs by sulforhodamine B assay. It counts as functional, cell-based.
Data set [7] concerns T47D. The data set can be described thus: Increase in oxygen consumption rate in human T47D cells by oxytherm Clark-type electrode assay. In kind it is functional, cell-based. In outline: as §2
Data set [8] concerns T47D. The data set can be described thus: Induction of alteration in […] in human T47D cells assessed as intracellular calcium level at 30 uM after 30 mins by fura-2 dye based fluorescence assay. In kind it is functional, cell-based. In outline:
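T47D cells loaded with fura-2 per manufacturer's instructions and treated 30 min; per-cell 340/380 nm excitation ratio taken as Ca2+ indicator by live microscopy. Average ± SD of 20 cells.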
For orientation: Calcium flux is commonly read through the fluorescence of an indicator in the cells.

Data set [9] concerns MDA-MB-231. Put plainly: Cytotoxicity against human MDA-MB-231 cells at 1 to 30 uM after 48 hrs by sulforhodamine B assay. In kind it is functional, cell-based.
Data set [10] deals with T47D. The data set can be described thus: Increase in oxygen consumption rate in digitonin permeabilized human T47D cells at 30 uM relative to control. It counts as functional. In outline: (§3)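 Digitonin-permeabilized T47D cells given sequential additions: NaN3 (10 mM) to suppress mitochondrial respiration, then compound (30 μM), solvent (2-propanol, 0.6%) or ascorbate (1 and 5 mM), all final. OCR after each addition normalized to NaN3 value; mean ± range of two experiments.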

In data set [11] the test system is T47D. The data set can be described thus: Effect on mitochondrial membrane potential in human T47D cells at 30 uM after 30 mins by TMRM dye based fluorescence microscopy. It counts as functional, cell-based. In outline: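 T47D cells loaded with TMRM+ (37 °C, 2 h), then compound for 30 min; live epifluorescence imaging, fluorescence quantified per outlined cell in random fields. FCCP as positive control. Average ± SD from 20 cells.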

For data set [12], the system named is T47D. Put plainly: Activation of hypoxia-induced HIF-1 in human T47D cells cotransfected with pHRE-luciferase plasmid at 1 to 3 uM preincubated for 30 mins followed by hypoxia induction measured after 16 hrs by luciferase reporter gene assay. In kind it is cell-based. In outline:
as §1

Data set [13] concerns T47D. The data set can be described thus: Increase in oxygen consumption rate in digitonin permeabilized human T47D cells assessed as reinitiation of sodium azide-stalled cellular respiration at 30 uM relative to control. In kind it is functional. The method in brief: as §3
Another data set has as its system Hep 3B2. The data set can be described thus: Increase in oxygen consumption rate of mitochondrial state 4 respiration in human Hep3B cells assessed as reinitiation of oligomycin-stalled cellular respiration by Clark-type oxygen electrode assay. It counts as functional, cell-based. In outline:
(§4)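 Clark electrode oxygen consumption in cells with oligomycin (F0F1-ATPase inhibitor) stalling respiration, then compound added to test reinitiation; FCCP as standard uncoupler reference.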

Data set [14] has as its system T47D. Put plainly: Cytostatic activity against human T47D cells at 1 to 30 uM after 48 hrs by sulforhodamine B assay in presence of ascorbate. It counts as functional, cell-based.
In data set [15] the test system is T47D. Put plainly: Increase in oxygen consumption rate of mitochondrial state 4 respiration in human T47D cells assessed as reinitiation of oligomycin-stalled cellular respiration by Clark-type oxygen electrode assay. It counts as functional, cell-based. The method in brief: as §4
Data set [16] relates to T47D. Put plainly: Increase in oxygen consumption rate in digitonin permeabilized human T47D cells assessed as reinitiation of sodium azide-stalled cellular respiration by oxytherm Clark-type electrode assay in presence of ascorbate relative to compound alone. In kind it is functional, cell-based. In outline: as §3
The next data set concerns Saccharomyces cerevisiae. The data set can be described thus: Increase in oxygen consumption rate in Saccharomyces cerevisiae at 10 to 30 uM by oxytherm Clark-type electrode assay. In kind it is functional, organism-based. The method in brief:
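Budding yeast oxygen consumption followed with an Oxytherm Clark electrode, with and without compound. Values normalized to untreated control; average + SD of three independent determinations, p < 0.05 significance versus untreated.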

Data set [17] concerns MDA-MB-231. Put plainly: Cytostatic activity against human MDA-MB-231 cells at 1 to 30 uM after 48 hrs by sulforhodamine B assay. In kind it is functional, cell-based.

As to `O=C1c2ccccc2-c2nccc3ccnc1c23` [SAMPANGINE], the outcome with T47D [1], with MDA-MB-231 [5], with T47D [6], in the data set with MDA-MB-231 [9], in the data set with T47D [11] and with Hep 3B2 was Active. Further, the outcome with T47D [14], in the data set on Saccharomyces cerevisiae and in the data set on MDA-MB-231 [17] was Active. Besides, the Activity entry was “Toxic” in [2]; 50% in the data set on T47D [4]; “Dose-dependent effect” with T47D [7]; 46% with T47D [10]; “Dose-dependent effect” in the data set with T47D [12]; 48% in the data set with T47D [13]. Further, the Activity entry in the data set on T47D [15] and in the data set on T47D [16] was “Dose-dependent effect” in each case. The inhibition entry in the data set with T47D [3] is “Dose-dependent effect”. For the same compound, the “fold change (FC)” value in the data set on T47D [4] is 1.5. Besides, the outcome in the data set with T47D [8] was inactive.
